In the EternaBench riboswitch data:

Tested on: MS2 coat protein
Assay: apparent Kd, MS2 coat protein; higher = weaker binding; RNA-MaP array; FMN 200 µM where present
Summary of the method: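 Designs were transcribed by stalled E. coli RNA polymerase on Illumina sequencing-chip clusters. They were titrated with SNAP-549-labelled MS2 coat protein from 0.7 or 1.5 nM, doubling to 3 µM, without and then with constant ligand. Buffer: 100 mM Tris-HCl pH 7.5, 80 mM KCl, 4 mM MgCl2, BSA, DTT, yeast tRNA, Tween-20. Green signal was normalised to red-channel RNA signal and control-cluster median Fmax. Apparent Kd is the median of filtered per-cluster binding-curve fits.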

[1] = designed as: OFF switch for flavin mononucleotide, no ligand
[2] = ligand present: flavin mononucleotide, designed as: OFF switch for flavin mononucleotide
[3] = ligand present: flavin mononucleotide, designed as: ON switch for flavin mononucleotide
[4] = designed as: ON switch for flavin mononucleotide, no ligand

Sequence	apparent Kd [1]	apparent Kd [2]	apparent Kd [3]	apparent Kd [4]
CACUGCAUGUAAGGAUAUCGACUGGAAUACAGUCGAGAAGGUACAUGAGGAUCACCCAUGUAAGCAGUGAAUAAUAAUAAUAAU	12.1 nM	23.4 nM	–	–
CUAGUACAUGAGGAUCACCCAUGUCAGGAUAUUGGAUAUGCCUUGGAAUACAUGUUUACAAGAAGGGACUAUAG	23 nM	21.7 nM	–	–
AAAACAUGAGGAUCACCCAUGUAAAUAUCGGUUAAUUGUUGUGAGGAUAUACUAAAUUUUAAGAAGUAGAAGGCACUGGGUACA	–	–	23.9 nM	–
UGAGUGCGUGUUAGGAUAUGGUUUGGUGUUUCGGGCUAGAAGGGACAUGAGGAUCACCCAUGUAAUUGGCGGGU	253 nM	250 nM	–	–
UUGGACGUCGUAGGAUAUGUAGGAUAUUCCUACAUGAGGAUCACCCAUGUUGACAUGGAAGAAGGACAGAAGGACGAAGUCCAU	–	–	4.54 nM	261 nM
GCUGCAUAGGCAGGAUAUGCAAUAAUUCGGAUAAAAUAUAACGAAUUAACAUGAGGAUCACCCAUGUAGAAGGGCCUGUGCAGU	5.95 nM	5.72 nM	–	–
GUUUUCGCAUGAGGAUAUGCUCGCAUUUCAAGAGCAGAAGGUAUGUCUAUAGACAUGAGGAUCACCCAUGUAUCUAACUUUGAA	–	–	65 nM	352 nM
CGUAGUUGGUAAGGAUAUCCUACACUGUUCUGACCCGUGCAAGCUACAUGAGGAUCACCCAUGUGGGAGAAGGUGCGUCAACGC	18.4 nM	19.6 nM	–	–
UUAUACGUUGAGGAUAUGUCAUUUAGUAUAGUUACAGAAGGCGAUACAUGAGGAUCACCCAUGUUUAUGGGCAU	239 nM	164 nM	–	–
ACGUAUCUAGGAUAUACGCUGGGUACUAUUCUCAAGUCAAGACAUGAGGAUCACCCAUGUAGAAGGAGAAGCAA	41 nM	98.4 nM	–	–
CAGCAAAAGUAGAAGGCAGUACUGAUUCAGUACUGAGGAUAUACAUGAGGAUCACCCAUGUAAUAUAGCUGAAUAAUAUAUUAU	6.17 nM	7.56 nM	–	–
GCCAGAGCAGGAUAUUCAAUAAUCCACAUGAGGAUCACCCAUGUCCAGCGAAAGCUGGAGGGAGAAGGGCUCUGGC	94.2 nM	35.1 nM	–	–
CUCGGACAUGAGGAUCACCCAUGUGAGGAUAUGGCGCUAUCGUCAUUAGACGAUUGCGCCAGAAGGCACAAAUG	85.2 nM	268 nM	–	–
UGCGUGUUAGGAUAUCCGCCAAAGACCGACGGUGGAACGCAGGAGAAGGAACAUGAGGAUCACCCAUGUGGGAA	88.1 nM	34.3 nM	–	–
UAAUAAUAGUGAGGAUAUAGUUAUUAUAAUAUACUAGAAGGUACACAUGAGGAUCACCCAUGUUUUAUAAUUUGUAAUUUAAAU	23.2 nM	20.5 nM	–	–
CCUCCGUAUGAGGAUAUCGUCCAGGAAACUGGACGAGAAGGCAUGACAUGAGGAUCACCCAUGUUAAAGUGAUG	21.4 nM	58.4 nM	–	–
CCUGUCGCAUGAGGAUAUGGUCAGCUUUGCUGACCAGAAGGCAUGUCAAUAGACAUGAGGAUCACCCAUGUAGUUAAGACAGGA	–	–	46.7 nM	615 nM
AAGUUUGUACGAGGAUAUCAGUUGUAUCUAAAUUCAACAUGAGGAUCACCCAUGUUGCAAUAGGGUGAGAAGGCGUGUGGGCAA	–	–	37.9 nM	44.6 nM
UGUUGUAUUACAGGAUAUCUAUUGUUUUUGUUUAGAGAAGGGUAUUCACAUGAGGAUCACCCAUGUAUAUACGAGGAAGUUGUG	–	–	72 nM	62.8 nM
GGAUCGAAUGUGAGGAUAUACCUAUGGAAACAUAGGUAGAAGGCACAUGAGGAUCACCCAUGUUCCUACGGUCC	92.2 nM	577 nM	–	–
AGAAACUACGAGAAGGACAUGUGGUCCUUCAGUAACAUGAGGAUCACCCAUGUAGGAUAUCGUAGUUUCAGGAUCGUGAGAUCA	150 nM	19.1 nM	–	–

Sequence	apparent Kd [1]	apparent Kd [2]	apparent Kd [3]	apparent Kd [4]
UUACAGCAAGGAUAUACGGGCUGUGCUUUUCAUUUCUUACAACAUGAGGAUCACCCAUGUAGAAGGUGCAACUU	34.8 nM	63.3 nM	–	–
UCGUUGUCAGGAUAUCGUUAAUUUAAUUGUUUGUAUUAGUUCGAGAAGGGACAUGAGGAUCACCCAUGUUUGUU	57.2 nM	154 nM	–	–
AAAUUUAACGAAGGAUAUGGUUACAUGAGGAUCACCCAUGUAUAUUUUGUGAUCUUGUUAAAGUACCAGAAGGUCGUAUACAUA	173 nM	400 nM	–	–
AAUUUACAGGGAGGAUAUACAUGAGGAUCACCCAUGUAAUCAUAUGAUAUUUCUUUUGUAUGAGUGUAGAAGGCCCAACUACCA	9.96 nM	8.87 nM	–	–
GAAAUAAUGUAAGGAUAUACAUGAGGAUUUCUCGUAGAAGGUACAAGACAUGAGGAUCACCCAUGUGUCGCUCCGUAGAGCGUA	–	–	299 nM	308 nM
AGCUACGUUUCGUAGCAGCUAGGUGAGGAUAUCCUUAACAUGAGGAUCACCCAUGUUUAGCCAUGGGAGAAGGCGCCUAGAAAG	–	–	21.5 nM	259 nM
UUUUUAUUUGAAGGAUAUACUUAACAUGAGGAUCACCCAUGUGGUGUUGUGAGUGAGUGAGUUUAGUAGAAGGUCAAUUCUUUU	401 nM	696 nM	–	–
AAAAAACAUGAGGAUCACCCAUGUCAGGAUAUCGUAAAAAAAAAAAAAAAAAAAAAUGCGAGAAGGGACUGGAA	87.4 nM	125 nM	–	–
UGGUACAUGGGAGGAUAUGGGUUGAUAACAUGAGGAUCACCCAUGUUAAAUUUUGCCGAAAGGCACUAGAAGGCCCAUGUACCU	–	–	142 nM	1130 nM
UGGUACAUCGGAGGAUAUCGUGUGUAAACAUGAGGAUCACCCAUGUCGUACGAGAGUACGGAGAUCGAGAAGGCCGAUGUACCU	–	–	15.1 nM	16.4 nM
UGUUACUAGUAAGGAUAUACUAGCGAUAAGCUAGUAGAAGGUACAGUCUUUUGUAUAACAUGUUUACAUGAGGAUCACCCAUGU	–	–	8.02 nM	10.6 nM
AAAACAUGAGGAUCACCCAUGUAAAGAACGGUUAAUAAAUGUGAGGAUAUACUAAAAUUUACGUAGUAGAAGGCACUGGGUACA	–	–	25.1 nM	20.8 nM
AGACAGUGAGGAUAUGCAGUCGGUGUCACCUGAUGAGAAGAACAUGAGGAUCACCCAUGUAGAAGGCACAGGAA	39 nM	229 nM	–	–
ACUAUACGAGGAUAUACUGUCGGGCCUCGGGCAUACAUACGACAUGAGGAUCACCCAUGUAGAAGGCGUUUACU	34.3 nM	61.6 nM	–	–
AAGCAUUGGCUUCUCAUCUACAUGAGGAUCACCCAUGUCGGGAGAAGGAGGCUUUGACGACUAGCCUAGGAUAUCCUAACGUGC	5.65 nM	6.15 nM	–	–
GAGCUCAAGCAGAAGGCCAUAUGUCAAUCGACAUGAGGAUCACCCAUGUAUGAGCUCGGCGUCGUGGAGGAUAUGCAGGCUCUA	–	–	17.6 nM	351 nM
GGACAUCCCACAGGAUAUGCUGGACUUUGUCCAGCAGAAGGGUGAAAUACAUGAGGAUCACCCAUGUGGAUGUCCAUAUUUAAU	–	–	253 nM	747 nM
GACAGCGACACAGGAUAUGUCAAUUUUACAUGAGGAUCACCCAUGUCCGAAGCAGAAGGGUGAUCGCACGCACACUAAGCCAUG	–	–	98.3 nM	86.5 nM
UGGUACAUGGGAGGAUAUGGGACAUGAGGAUCACCCAUGUGAAAAUUAAAUAUGCCGAGAGGCAACUAGAAGGCCCAUGUACCU	–	–	14.9 nM	29.9 nM
CUGGUGUGAGGAUAUCUACGCCAUGUCUUUGACAUGGCGCAAGAGAAGGCACAUGAGGAUCACCCAUGUACUUC	21.7 nM	74.4 nM	–	–
CACGUCCACACAGGAUAUGCUGGACUUUGUCCAGCAGAAGGGUGACAUGAGGAUCACCCAUGUAAAAGGACGUGUAUAUUUAAU	–	–	62.1 nM	819 nM
